Assays:
Uch37 = target: T1, Uch37 (Homo sapiens, UniProt Q9Y5K5); conditions: ref VanderLinden et al., 2015; cited from earlier work
T1 sequence (Q9Y5K5 1-329): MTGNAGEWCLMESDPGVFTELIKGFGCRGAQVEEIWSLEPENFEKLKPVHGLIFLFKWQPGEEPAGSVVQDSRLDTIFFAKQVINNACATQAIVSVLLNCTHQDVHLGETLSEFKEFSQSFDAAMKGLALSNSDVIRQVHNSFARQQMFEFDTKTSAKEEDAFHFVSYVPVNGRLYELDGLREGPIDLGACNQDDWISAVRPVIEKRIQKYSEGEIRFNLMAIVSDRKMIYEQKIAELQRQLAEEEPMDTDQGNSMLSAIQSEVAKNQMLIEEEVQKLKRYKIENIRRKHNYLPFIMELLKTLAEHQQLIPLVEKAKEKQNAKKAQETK

Rpn13-Uch37 interaction = conditions: ref VanderLinden et al., 2015; cited from earlier work
SK-MEL-5 cells = type: cell-based, Homo sapiens; conditions: endogenous Rpn13 depleted by UTR siRNA; Fig. 6E
Procedure, shortened: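 SK-MEL-5 endogenous Rpn13 was depleted with UTR-targeting siRNA (50 nM) for 24 h. Cells at 70–80% confluency were then transfected with 2 μg wild-type or Q337A/Q338A FLAG-Rpn13 plasmid (Omnifect) per 6-well. Test compound was given at graded concentrations for 24 h. CellTiter-Glo 2.0 luminescence was normalized to vehicle, in technical triplicate and biological duplicate, with SD reported.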

B1: Rpn13Q337A/Q338A: Rpn13 double mutant defective in Uch37 activation, FLAG-tagged, expressed from plasmid (protein, UniProt Q16186 2-407, looked up, variant Q337A Q338A)
Proteasomal ubiquitin …: TTSGALFPSLVPGSRGASNKYLVEFRAGKMSLKGTTVTPDKRKGLVYIQQTDDSLIHFCWKDRTSGNVEDDLIIFPDDCEFKRVPQCPSGRVYVLKFKAGSKRLFFWMQEPKTDQDEEHCRKVNEYLNNPPMPGALGASGSSGHELSALGGEGGLQSLLGNMSHSQLMQLIGPAGLGGLGGLGALTGPGLASLLGSSGPPGSSSSSSSRSQSAAVTPSSTTSSTRATPAPSAPAAASATSPSPAPSSGNGASTAASPTQPIQLSDLQSILATMNVPAGPAGGQQVDLASVLTPEIMAPILANADVQERLLPYLPSGESLPQTADEIQNTLTSPQFAAALGMFSAALASGQLGPLMCQFGLPAEAVEAANKGDVEAFAKAMQNNAKPEQKEGDTKDKKDEEEDMSLD
modifications: FLAG tag
stimulation of Uch37 relative to wild-type Rpn13 (Uch37): about 30%
effect of mutations on physical interaction with Uch37 (Rpn13-Uch37 interaction): the mutations do not affect the physical interaction of the two proteins
viability upon expression of Rpn13 double mutant (SK-MEL-5 cells): no significant effect on viability

Source: publication PMC7680388 (Cell chemical biology, 2020)
